Our source for the MIC values is ChEMBL document CHEMBL3124758, “Toward new classes of potent antibiotics: synthesis and antimicrobial activity of novel metallosaldach-imidazolium salts” (2014).

One assay relates to Bacillus subtilis. In words: Antibacterial activity against Bacillus subtilis after 72 hrs by broth micro-dilution method. Format: functional. A digest of the protocol: (§1)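 Compounds dissolved in H2O and tested at 2.5, 5, 10 and 20 mg/mL. Each strain was seeded in 1 cm3 nutrient broth, mixed with 9 cm3 melted (45 °C) nutrient agar and poured; 4 mm wells were cut. 100 µL compound solution per well, incubated 72 h at 37 °C, and inhibition zone diameter measured. MIC derived from % inhibition at the four levels. Duplicate, repeated twice; modal values. Ampicillin reference.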

Another assay deals with Aspergillus flavus. Description: Antifungal activity against Aspergillus flavus after 72 hrs by broth micro-dilution method. It counts as functional. A digest of the protocol: (§2)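 Aqueous compound solutions, 2.5 to 20 mg/mL, 100 µL per 4 mm well in nutrient agar seeded from nutrient broth culture (1 cm3 broth with 9 cm3 agar at 45 °C). Plates incubated 72 h at 28 °C and clear-zone diameter measured. MIC taken from inhibition at four concentration levels. Duplicate, repeated twice, modal values. Amphotericin B standard.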

For a further assay, the system named is Candida albicans. Description: Antifungal activity against Candida albicans NCIM 3100 after 72 hrs by broth micro-dilution method. Format: functional. Put shortly:
as §2

The test system of another assay is Pseudomonas aeruginosa. Description: Antibacterial activity against Pseudomonas aeruginosa ATCC 27853 after 72 hrs by broth micro-dilution method. The following applies: ATCC 27853, 72 h.
The subject of the next assay is Escherichia coli. In words: Antibacterial activity against Escherichia coli ATCC 25922 after 72 hrs by broth micro-dilution method. Particulars: ATCC 25922, 72 h.
The next assay concerns Staphylococcus aureus. In words: Antibacterial activity against Staphylococcus aureus ATCC 25923 after 72 hrs by broth micro-dilution method. It counts as functional. The following applies: ATCC 25923, 72 h. Put shortly:
as §1

Values after ≈ are worked out from the molar mass of the structure shown. Active and inactive are the calls of the source. The calls are words filed in the database; no cut-off is given here. Some results are limits rather than exact numbers.

Turning to `Cc1[nH]cc[n+]1Cc1ccc(O)c(/C=N/[C@@H]2CCCC[C@H]2/N=C/c2cc(C[n+]3cc[nH]c3C)ccc2O)c1.[Cl-].[Cl-]` (relative stereo), the minimal inhibitory concentration (MIC) against Bacillus subtilis was 17.5 µg/mL; against Candida albicans (NCIM 3100, 72 h), over 250 µg/mL; against Pseudomonas aeruginosa, over 10000 µg/mL; with Escherichia coli it was 17.1 µg/mL; against Staphylococcus aureus, 17.6 µg/mL. Further, the MIC entry with Aspergillus flavus is “inactive”.

As for `CCn1cc[n+](Cc2ccc(O)c(/C=N/[C@@H]3CCCC[C@H]3/N=C/c3cc(C[n+]4ccn(CC)c4)ccc3O)c2)c1.[Cl-].[Cl-]` (relative stereo), the MIC was 15.2 µg/mL in the assay with Bacillus subtilis; over 250 µg/mL against Candida albicans (NCIM 3100, 72 h); over 10000 µg/mL against Pseudomonas aeruginosa; over 250 µg/mL with Escherichia coli; over 250 µg/mL in the assay on Staphylococcus aureus. Moreover, the MIC result with Aspergillus flavus is “inactive”.

For the compound `CCCCn1cc[n+](Cc2ccc(O)c(/C=N/[C@@H]3CCCC[C@H]3/N=C/c3cc(C[n+]4ccn(CCCC)c4)ccc3O)c2)c1.[Cl-].[Cl-]` (relative stereo), the MIC with Bacillus subtilis is 11.2 µg/mL; with Candida albicans (NCIM 3100, 72 h) it was over 250 µg/mL; in the assay on Pseudomonas aeruginosa, over 5000 µg/mL; against Escherichia coli it was 16.7 µg/mL; in the assay on Staphylococcus aureus it was 16.2 µg/mL. Besides, the MIC result in the assay on Aspergillus flavus is “inactive”.

Take `Cc1[nH]cc[n+]1Cc1cc(/C=N/[C@@H]2CCCC[C@H]2/N=C/c2cc(C[n+]3cc[nH]c3C)cc(C(C)(C)C)c2O)c(O)c(C(C)(C)C)c1.[Cl-].[Cl-]` (relative stereo): the MIC was 12.1 µg/mL in the assay on Bacillus subtilis; 55.5 µg/mL against Candida albicans (NCIM 3100, 72 h); over 10000 µg/mL with Pseudomonas aeruginosa; 13.3 µg/mL in the assay on Escherichia coli; 14.9 µg/mL against Staphylococcus aureus. In addition, the MIC result in the assay on Aspergillus flavus is “inactive”.

As to `CCn1cc[n+](Cc2cc(/C=N/[C@@H]3CCCC[C@H]3/N=C/c3cc(C[n+]4ccn(CC)c4)cc(C(C)(C)C)c3O)c(O)c(C(C)(C)C)c2)c1.[Cl-].[Cl-]` (relative stereo), the MIC against Bacillus subtilis is 16 µg/mL; with Candida albicans (NCIM 3100, 72 h) it was over 250 µg/mL; against Pseudomonas aeruginosa it was over 10000 µg/mL; with Escherichia coli, over 250 µg/mL; against Staphylococcus aureus, 18.4 µg/mL. Also, in the assay with Aspergillus flavus, the MIC result is “inactive”.

With `CCCCn1cc[n+](Cc2cc(/C=N/[C@@H]3CCCC[C@H]3/N=C/c3cc(C[n+]4ccn(CCCC)c4)cc(C(C)(C)C)c3O)c(O)c(C(C)(C)C)c2)c1.[Cl-].[Cl-]` (relative stereo), the MIC was 16.4 µg/mL against Bacillus subtilis; 85.2 µg/mL against Candida albicans (NCIM 3100, 72 h); over 5000 µg/mL against Pseudomonas aeruginosa; 12.2 µg/mL against Escherichia coli; 16 µg/mL with Staphylococcus aureus. Also, the MIC result in the assay with Aspergillus flavus was “inactive”.

Regarding `C[C@@H]1[C@H](O)[C@@H](C)/C=C/C=C/C=C/C=C/C=C/C=C/C=C/[C@H](O[C@@H]2O[C@H](C)[C@@H](O)[C@H](N)[C@@H]2O)C[C@@H]2O[C@](O)(C[C@@H](O)C[C@@H](O)[C@H](O)CC[C@@H](O)C[C@@H](O)CC(=O)O[C@H]1C)C[C@H](O)[C@H]2C(=O)O` [AMPHOTERICIN B], the MIC came to 40 µg/mL (≈ 43.3 µM) against Aspergillus flavus and 80 µg/mL (≈ 86.6 µM) against Candida albicans (NCIM 3100, 72 h).

As for `CC1(C)S[C@@H]2[C@H](NC(=O)[C@H](N)c3ccccc3)C(=O)N2[C@H]1C(=O)O` [AMPICILLIN], the minimal inhibitory concentration (MIC) was 20 µg/mL (≈ 57.2 µM) in the assay with Bacillus subtilis, over 1000 µg/mL with Pseudomonas aeruginosa, 15 µg/mL (≈ 42.9 µM) in the assay on Escherichia coli and 12.5 µg/mL (≈ 35.8 µM) in the assay with Staphylococcus aureus. Besides, the MIC entry in the assay on Aspergillus flavus and with Candida albicans was “inactive” throughout.
